# Values joined by “and” are separate entries in the source; they are usually repeats but may differ in a detail not shown here. Identical values can stand only once.
# How the values were obtained:
# Mus musculus [1] = assay: Median survival time of the untreated control groups, in which there are no 30-day survivors at dose 100 mg/kg in exp1; format: functional
# Mus musculus [2] = assay: Median survival time of the treated control groups, in which there are no 30-day survivors at dose 50 mg/kg in exp1; format: functional
# [3] = Ratio of median survival times for non-survivors at dose 100 mg/kg in exp1; format: functional; set-up: unit: %
# Summary of the method: (§1)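 Mice were inoculated ip with 10^6 P388 leukemia cells on day 0. Groups of six (occasionally five) were dosed ip qd on days 1–5 with fresh suspensions; 30 mice served as untreated controls. Deaths were recorded daily up to day 60. T/C% compares the median survival of treated non-survivors (<60 days) with the control median. Medians used grouped data when there were no 30-day survivors, otherwise ungrouped data. t = toxic.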
# Mus musculus [4] = assay: Median survival time of the untreated control groups, in which there are no 30-day survivors at dose 200 mg/kg in exp1; format: functional
# Mus musculus [5] = assay: Median survival time of the treated control groups, in which there are no 30-day survivors at dose 50 mg/kg in exp2; format: functional
# Mus musculus [6] = assay: Change in weight by day 5, obtained by subtracting treated groups of animals minus control groups of animals at dose 50 mg/kg in exp2; format: functional
# Summary of the method: (§2)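 Mice were inoculated ip with 10^6 P388 leukemia cells on day 0, when treated and control mice weighed 19–22 g. Treatment was given ip once daily on days 1–5, within about 5 min of preparing the solution or suspension. Groups of six (occasionally five) were treated, with 30 untreated inoculated mice as controls. The day-5 weight change is the mean treated change minus the mean control change.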
# Mus musculus [7] = assay: Change in weight by day 5, obtained by subtracting treated groups of animals minus control groups of animals at dose 200 mg/kg in exp1.; format: functional; settings: 200 mg/kg; summary of the method: as §2
# [8] = Ratio of median survival times for non-survivors at dose 100 mg/kg in exp2; format: functional; summary of the method: as §1
# Mus musculus [9] = assay: Median survival time of the treated control groups, in which there are no 30-day survivors at dose 100 mg/kg in exp2; format: functional
# Mus musculus [10] = assay: Mortality by day 5 expressed as number of mice died to the total treated at dose 150 mg/kg in exp2; 0/6; format: ADME, organism-based; set-up: dose 150 mg/kg; settings: in vivo
# [11] = Ratio of median survival times for non-survivors at dose 50 mg/kg in exp2; format: functional; summary of the method: as §1
# Mus musculus [12] = assay: Mortality by day 5 expressed as number of mice died to the total treated at dose 200 mg/kg in exp1; 0/6; format: ADME, organism-based; set-up: dose 200 mg/kg; settings: in vivo
# Mus musculus [13] = assay: Change in weight by day 5, obtained by subtracting treated groups of animals minus control groups of animals at dose 150 mg/kg in exp2; format: functional; summary of the method: as §2
# Mus musculus [14] = assay: Mortality by day 5 expressed as number of mice died to the total treated at dose 100 mg/kg in exp1; 0/6; format: ADME, organism-based; set-up: dose 100 mg/kg; settings: in vivo
# Mus musculus [15] = assay: Mortality by day 5 expressed as number of mice died to the total treated at dose 100 mg/kg in exp2; 0/6; format: ADME, organism-based; set-up: dose 100 mg/kg; settings: in vivo
# Mus musculus [16] = assay: Median survival time of the untreated control groups, in which there are no 30-day survivors at dose 100 mg/kg in exp2; format: functional
# Mus musculus [17] = assay: Median survival time of the treated control groups, in which there are no 30-day survivors at dose 150 mg/kg in exp2; format: functional
# [18] = Ratio of median survival times for non-survivors at dose 50 mg/kg in exp1; format: functional; set-up: unit: %; summary of the method: as §1
# Mus musculus [19] = assay: Change in weight by day 5, obtained by subtracting treated groups of animals minus control groups of animals at dose 50 mg/kg in exp1.; format: functional; summary of the method: as §2
# Mus musculus [20] = assay: Median survival time of the treated control groups, in which there are no 30-day survivors at dose 200 mg/kg in exp1; format: functional
# Mus musculus [21] = assay: Median survival time of the untreated control groups, in which there are no 30-day survivors at dose 50 mg/kg in exp1; format: functional
# Mus musculus [22] = assay: Change in weight by day 5, obtained by subtracting treated groups of animals minus control groups of animals at dose 100 mg/kg in exp2; format: functional; summary of the method: as §2
# Mus musculus [23] = assay: Median survival time of the untreated control groups, in which there are no 30-day survivors at dose 150 mg/kg in exp2; format: functional
# [24] = Ratio of median survival times for non-survivors at dose 200 mg/kg in exp1; t= toxic; format: ADME, organism-based; set-up: dose 200 mg/kg; settings: in vivo; summary of the method: as §1
# [25] = Ratio of median survival times for non-survivors at dose 150 mg/kg in exp2; format: functional; summary of the method: as §1
# Mus musculus [26] = assay: Mortality by day 5 expressed as number of mice died to the total treated at dose 50 mg/kg in exp1; 0/6; format: ADME, organism-based; set-up: dose 50 mg/kg; settings: in vivo
# Mus musculus [27] = assay: Median survival time of the treated control groups, in which there are no 30-day survivors at dose 100 mg/kg in exp1; format: functional
compound,measurement,setting,value
CCOS(=O)(=O)CS(C)(=O)=O,Median survival time,Mus musculus [1],11.2
same,Median survival time,Mus musculus [2],13.3
same,Ratio,[3],160
same,Median survival time,Mus musculus [4],11.2
same,Median survival time,Mus musculus [5],14
same,Change in weight,Mus musculus [6],-1.8
same,Change in weight,Mus musculus [7],-5 and -3.4
same,Ratio,[8],170
same,Median survival time,Mus musculus [9],17.9
same,Mortality,Mus musculus [10],0
same,Ratio,[11],133
same,Mortality,Mus musculus [12],0
same,Change in weight,Mus musculus [13],-5.4
same,Mortality,Mus musculus [14],0
same,Mortality,Mus musculus [15],0
same,Median survival time,Mus musculus [16],10.5
same,Median survival time,Mus musculus [17],11
same,Ratio,[18],118
same,Change in weight,Mus musculus [19],-1.4
same,Median survival time,Mus musculus [20],6.9
same,Median survival time,Mus musculus [21],11.2
same,Change in weight,Mus musculus [22],-4.3
same,Median survival time,Mus musculus [23],10.5
same,Ratio,[24],Toxic
same,Ratio,[25],104
same,Mortality,Mus musculus [26],0
same,Median survival time,Mus musculus [27],18

# Source: ChEMBL document CHEMBL1122744, “2-Chloroethyl (methylsulfonyl)methanesulfonate and related (methylsulfonyl)methanesulfonates. Antineoplastic activity in vivo” (J Med Chem, 1984)
